Data set [1] concerns Rattus norvegicus. The experiment in a line: Dose normalized AUC in Sprague-Dawley rat at 30 mg/kg, po QD measured on day 4. The class given is ADME, organism-based. The conditions noted are these: in vivo. Summed up:
(§1)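 Male CD rats (226−325 g), n = 3, given the compound once daily by oral gavage for 4 days. Vehicle was 1% (w/v) methylcellulose aq suspension at 3−6 mg/mL, dosed at 5 mL/kg (target 15−30 mg/kg). Tail vein blood was taken on days 1 and 4 up to 24 h postdose. Blood was diluted 1:1 with water, extracted by acetonitrile protein precipitation and analysed by LC−MS/MS against calibration standards in diluted blood.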

Data set [2] in a line: Cmax in Sprague-Dawley rat at 30 mg/kg, po QD measured on day 1. Set-up: dose 30 mg/kg, route oral. As to conditions: in vivo. In kind it is ADME, organism-based. Summed up:
as §1

A short description of data set [3]: Cmax in Sprague-Dawley rat at 30 mg/kg, po QD measured on day 4. In kind it is ADME, organism-based. More on the design: dose 30 mg/kg, route oral. The conditions noted are these: in vivo. Summed up:
as §1

Data set [4] deals with CYP1A2. The data set is described as follows: Induction of CYP1A2 mRNA expression in Sprague-Dawley rat hepatic microsomes at 30 mg/kg, po QD for 4 days relative to control. The class given is ADME, organism-based, Liver. As to conditions: read-out: FC.
Data set [5] relates to Rattus norvegicus. The data set is described as follows: Dose normalized AUC in Sprague-Dawley rat at 30 mg/kg, po QD measured on day 1. The class given is ADME, organism-based. As to conditions: in vivo. Put shortly:
as §1

A short description of data set [6]: Lipophilicity, log D of the compound at pH 7.4. In kind it is physicochemical. The conditions noted are these: buffer.
A short description of data set [7]: AUC in Sprague-Dawley rat at 30 mg/kg, po QD measured on day 4. The class given is ADME, organism-based. The conditions noted are these: in vivo. Summed up: as §1
A short description of data set [8]: AUC in Sprague-Dawley rat at 30 mg/kg, po QD measured on day 1. The class given is ADME, organism-based. As to conditions: in vivo. Put shortly:
as §1

The nature of data set [9]: Dissociation constant, pKa of the compound. In kind it is physicochemical.
In data set [10] the test system is CYP1A1. The experiment in a line: Induction of CYP1A1 mRNA expression in Sprague-Dawley rat hepatic microsomes at 30 mg/kg, po QD for 4 days relative to control. The class given is ADME, organism-based, Liver. As to conditions: read-out: FC. Put shortly:
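Male CD rats (226–325 g, n = 3) were dosed by oral gavage once daily for 4 days as a 1% w/v aqueous methylcellulose suspension (3–6 mg/mL, 5 mL/kg). At the end of the study, a left lateral liver lobe section was placed in RNALater and homogenised in TRIzol. RNA was purified, DNase-treated and converted to cDNA, and Cyp1a1 was read on low-density TaqMan arrays.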

For data set [11], the system named is CYP1A1. The data set is described as follows: Induction of CYP1A1 mRNA expression in rat hepatic microsomes at 30 mg/kg, po QD for 7 days relative to control. The class given is ADME, organism-based, Liver. The conditions noted are these: read-out: FC. Put shortly: (§2)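 Male rats dosed orally once daily for 7 days. Hepatic mRNA measured by Taqman and expressed as fold induction versus control animals.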

Data set [12] has as its system CYP1A2. The experiment in a line: Induction of CYP1A2 mRNA expression in rat hepatic microsomes at 30 mg/kg, po QD for 7 days relative to control. The class given is ADME, organism-based, Liver. The conditions noted are these: read-out: FC. Summed up: as §2
The test system of data set [13] is CYP1A2. The data set is described as follows: Induction of CYP1A2 mRNA expression in human hepatocytes at 10 uM relative to control. The class given is ADME, cell-based, Hepatocyte. As to conditions: read-out: FC.
For data set [14], the system named is CYP1A2. The data set is described as follows: Induction of CYP1A2 mRNA expression in rat hepatocytes at 10 uM by Taqman analysis relative to control. In kind it is ADME, cell-based, Hepatocyte. As to conditions: read-out: FC. Background: In qPCR the cycle at which signal appears reflects the starting amount.
Data set [15] addresses T1, CYP1A2 (Homo sapiens, UniProt P05177).
T1 sequence (P05177 whole entry): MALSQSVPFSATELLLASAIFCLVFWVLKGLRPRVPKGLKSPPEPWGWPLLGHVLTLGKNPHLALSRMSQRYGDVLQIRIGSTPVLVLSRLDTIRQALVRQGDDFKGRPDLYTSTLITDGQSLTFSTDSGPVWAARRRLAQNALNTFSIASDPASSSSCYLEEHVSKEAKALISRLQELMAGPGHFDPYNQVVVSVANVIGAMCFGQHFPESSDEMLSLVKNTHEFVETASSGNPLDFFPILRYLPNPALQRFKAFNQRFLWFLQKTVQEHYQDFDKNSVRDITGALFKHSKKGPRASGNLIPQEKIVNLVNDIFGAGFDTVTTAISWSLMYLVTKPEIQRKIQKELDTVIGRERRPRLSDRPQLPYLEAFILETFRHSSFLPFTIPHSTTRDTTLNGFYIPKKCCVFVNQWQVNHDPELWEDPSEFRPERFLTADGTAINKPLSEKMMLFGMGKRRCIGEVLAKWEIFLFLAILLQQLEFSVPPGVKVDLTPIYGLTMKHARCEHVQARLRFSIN
The data set is described as follows: Induction of CYP1A2-mediated 7-ethoxyresorufin O-deethylase activity in human hepatocytes at 5 uM after 10 mins by fluorescence assay relative to control. The class given is ADME, cell-based, Hepatocyte. The conditions noted are these: probe 7-ethoxyresorufin, read-out: FC. Summed up:
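Human hepatocytes were treated for 48 h (re-dosed at 24 h), washed, then incubated with 0.5 μM ethoxyresorufin in serum-free medium for 10 min at 37 °C. Resorufin fluorescence read at Ex 530/Em 590 nm. Rate in fluorescence units/min expressed as fold over solvent control.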

The test system of data set [16] is CYP1A1. The data set is described as follows: Induction of CYP1A1 mRNA expression in rat hepatocytes at 10 uM by Taqman analysis relative to control. The class given is ADME, cell-based, Hepatocyte. The conditions noted are these: read-out: FC.

With `Cc1c(-c2noc(-c3ccc(OC(C)C)c(C#N)c3)n2)ccc2c1CCN(C[C@H](O)CO)C2`, the AUC/dose in data set [1] and in data set [5] was 9 kg·min/L each time. Also, the maximum concentration (Cmax) (usually the highest concentration seen after dosing) was 770 ng/mL in [2] and 500 ng/mL in [3]. Also, the fold induction at 96 h was 10 in [4] and 64 in data set [10]. Further, in [6], the log distribution coefficient (logD) (usually lipophilicity at a set pH, counting ionised and neutral species) worked out at 2.7. Moreover, the area under the curve (AUC) (as a rule, concentration integrated over time) in [7] was found to be 3600 ng·h/mL; in [8] it was 4440 ng·h/mL. In addition, the pKa (in general, the negative logarithm of the acid dissociation constant) in data set [9] came to 7.7.

Consider `Cc1c(-c2noc(-c3ccc(OC(C)C)c(C#N)c3)n2)ccc2c1CCN(CCC(=O)O)C2`, for which the fold induction at 168 h is 3 in data set [11] and 1 in data set [12]. In addition, the fold induction at 10 µM in data set [13] is 0.2; in data set [14] it was below 1; in data set [16], below 1. In addition, the fold induction at 10 min, 5 µM in [15] was determined as 1.1.

For the origin of these results see ChEMBL document CHEMBL3627702, “Navigating CYP1A Induction and Arylhydrocarbon Receptor Agonism in Drug Discovery. A Case History with S1P1 Agonists” (J Med Chem, 2015).
